Experimental data taken from ChEMBL document CHEMBL1131877, “Structure-activity relationship of short-chain sphingoid bases as inhibitors of sphingosine kinase” (Bioorg Med Chem Lett, 1999).

System: HEK293
Experiment: Inhibitory activity against sphingosine kinase expressed in HEK293 cells at 10 uM
Type: cell-based
Settings: Homo sapiens
Procedure, shortened: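 Sphingosine kinase from cytosolic fractions of HEK 293 cells transfected to overexpress the enzyme (0.125 μg). Substrate D-erythro-sphingosine 10 μM in Triton X-100 (0.25% final), with [³²P]ATP (10 μCi, 1 mM) and MgCl₂ 10 mM. Analogues tested at 10 μM. After 10 min at 37 °C, sphingosine-1-phosphate formation measured. Activity given as % of vehicle-only control; means ± S.D.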

Compound | inhibition
N[C@@H](CO)[C@@H](O)CCc1ccccc1 | 72%
CCCCCCCCC[C@H](F)[C@@H](N)CO | 68%
N[C@@H](CO)[C@@H](O)/C=C/c1ccccc1 | 79%
N[C@@H](CO)[C@@H](F)CCc1ccccc1 | 62%
CCCCCCCC(F)/C=C/[C@@H](N)CO (stereo partly drawn) | 80%
CCCCCCC/C=C/[C@H](O)[C@@H](N)CO | 70%
CCCCCCCCC[C@H](O)[C@@H](N)CO | 50%
CCCCCCC/C=C/[C@H](F)[C@@H](N)CO | 82%
CCCCCCC/C=C/[C@@H](O)[C@@H](N)CO | 69%
CCCCCCCCC[C@@H](O)[C@@H](N)CO | 48%
N[C@@H](CO)[C@H](O)CCc1ccccc1 | 59%
CCCCCCCCCCCCC/C=C/[C@@H](O)[C@H](CO)N(C)C | 47%
N[C@@H](CO)[C@H](O)/C=C/c1ccccc1 | 77%
